Measurements: PMC2655349 (Nuclear medicine and biology, 2009)
Where two headings read alike, the source gives them in different places.

Experiments:
[1] = radiopharmaceutical biodistribution in rats following intravenous injection; assay type: in vivo, rat; details: male rats, i.v.; for Percentage of Injected Dose per Organ, Blood: blood assumed 7% of body mass
How it was run: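 67Ga-labelled chelate prepared with ligand in ethanol containing acetylacetone at 70°C for 20 min, diluted with saline to 5–10% ethanol, filtered, purity checked by C18 TLC. Given 1–5 μCi (0.037–0.185 MBq) via femoral vein to ether-anaesthetised male Sprague-Dawley rats. Organs sampled at 1 min and 2 h. Data given as %ID/organ and %ID/g wet tissue; blood taken as 7% and muscle as 42% of body mass.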

[2] = rats, ref [11], cited from earlier work
[3] = 60-minutes rather than 120-minutes post-injection
[4] = 1 min, based on % injected dose per gram

| Structure (SMILES) | Percentage of Injected Dose per Organ, Brain ([1]; 1 min post-injection) | Percentage of Injected Dose per Organ, Heart ([1]; 1 min post-injection) | Percentage of Injected Dose per Organ, Kidney (1) ([1]; 1 min post-injection) | Percentage of Injected Dose per Organ, Liver ([1]; 1 min post-injection) | Percentage of Injected Dose per Organ, Lungs ([1]; 1 min post-injection) | Percentage of Injected Dose per Organ, Spleen ([1]; 1 min post-injection) | Percentage of Injected Dose per Organ, Blood ([1]; 1 min post-injection) | Percentage of Injected Dose per Organ, Brain ([1]; 120 min post-injection) | Percentage of Injected Dose per Organ, Heart ([1]; 120 min post-injection) | Percentage of Injected Dose per Organ, Kidney (1) ([1]; 120 min post-injection) | Percentage of Injected Dose per Organ, Lungs ([1]; 120 min post-injection) | Percentage of Injected Dose per Organ, Spleen ([1]; 120 min post-injection) | Percentage of Injected Dose per Organ, Blood ([1]; 120 min post-injection) | Heart/Blood ratio [2, 3] | Heart/Liver ratio [2, 3] | Heart/Lung ratio [2, 3] | Heart/Blood ratio [2, 4] | Heart/Liver ratio [2, 4] | Heart/Lung ratio [2, 4] |
| --- | --- | --- | --- | --- | --- | --- | --- | --- | --- | --- | --- | --- | --- | --- | --- | --- | --- | --- | --- |
| [86Rb+].[Cl-] [[^86Rb]RbCl, [^86Rb]rubidium chloride] | 0.08 ± 0.01 Percentage of Injected Dose per Organ | 2.86 ± 0.38 Percentage of Injected Dose per Organ | 6.7 ± 1.1 Percentage of Injected Dose per Organ | 5.4 ± 0.8 Percentage of Injected Dose per Organ | 2.0 ± 0.3 Percentage of Injected Dose per Organ | 0.32 ± 0.08 Percentage of Injected Dose per Organ | 3.61 ± 0.28 Percentage of Injected Dose per Organ | 0.12 ± 0.01 Percentage of Injected Dose per Organ | 0.69 ± 0.02 Percentage of Injected Dose per Organ | 1.01 ± 0.04 Percentage of Injected Dose per Organ | 1.11 ± 0.01 Percentage of Injected Dose per Organ | 0.71 ± 0.13 Percentage of Injected Dose per Organ | 1.43 ± 0.08 Percentage of Injected Dose per Organ | – | – | – | – | – | – |
| [C-]#[N+]CC(C)(C)OC.[C-]#[N+]CC(C)(C)OC.[C-]#[N+]CC(C)(C)OC.[C-]#[N+]CC(C)(C)OC.[C-]#[N+]CC(C)(C)OC.[C-]#[N+]CC(C)(C)OC.[Tc] [[^99mTc]Tc-Sestamibi^1+, [^99mTc]Tc-sestamibi] | – | – | – | – | – | – | – | – | – | – | – | – | – | 208 ± 25 | 5.3 ± 1.7 | 6.5 ± 1.7 | 11.1 ± 0.2 | 1.7 ± 0.1 | 1.3 ± 0.2 |
